FN deposit inh: fibronectin deposition inhibition | AH1F fibroblasts, Alexa488-fibronectin deposition fluorescence, overnight | inhibition, % at 12.6 µM | 350,000 compounds, 0.086% hits;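 active means mean inhibition across replicates of 30% or more, regardless of how many single replicates reach that level; inconclusive means mean under 30% yet at least half of replicates reach 30%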;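 further: positive control wells lacked labelled fibronectin entirely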
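Schedule: 1 h cell adhesion before compound, then overnight fibronectin incubation; test system: AH1F fibroblast monolayer depositing Alexa488-labelled fibronectin into matrix; quantity: 10000 AH1F cells per well; probe or stimulus: fluorescent fibronectin at 24 nM final; signal: fluorescence, ex 485 nm, em 525 nm; evaluation: percent inhibition as loss of matrix-bound fibronectin fluorescence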
XiGFP reactiv: reactivates the inactive X chromosome in mouse fibroblasts; activation, % at 7.58 µM; AID 743238; XiGFP mouse fibroblasts, % GFP-positive cells imaging, 3 d; cells co-treated with 5-aza-dC sensitizer; scaled so ellipticine positive control = 100%; 360,000 compounds, 0.055% hits;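 active means mean normalized replicate activation at least 10% and every replicate at or above 10%; inconclusive means only one of the two criteria met; inactive means mean below 10% and not all replicates reach 10%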;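 further: 0% = median of on-plate neutral control wells and 100% = ellipticine 6 µM median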
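Material: SV40-immortalized XiGFP fibroblast cells, line 68-5-11 | Buffer or medium: DMEM containing 5-aza-dC | Dosing: One concentration, pinned | Times: 3 d treatment, 15 min room-temperature fixation | Controls: Ellipticine 6 µM positive control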
DENV2 CPE rescue: protects cells from dengue virus 2 cytopathic effect | 350,000 compounds, 1.7% hits | DENV2-infected cells, cytopathic effect rescue, plate reader | AID 651640 | CPE inhibition, % at 9.99 µM; in the data active means CPE inhibition above about 20%, passing the limit was not always enough; inconclusive means no clear call, values can overlap the other calls; tested in BHK-21 cells;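 further: 0% = median of neutral control wells and 100% = median of positive control wells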
PGC1a acetyl inh: modulators of PGC1a acetylation | 350,000 compounds, 0.17% hits | U2OS PGC1a acetylation, AlphaScreen anti-acetyl-lysine; with virally co-expressed GCN5 acetyltransferase | inhibition, % at 15.6 µM;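 active means every replicate shows inhibition of at least 40%; inconclusive means mean inhibition at least 40% but some replicate below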;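 further: 0% = neutral control wells and 100% = positive control wells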
F508del corr: CFTR F508del correction in bronchial cells | CFBE cells, YFP halide quenching; stimulated with forskolin plus potentiator P3; % fluorescence drop versus neutral controls | activity (quench increase), % at 7.58 µM | 350,000 compounds, 0.36% hits | AID 720511;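 active means mean added fluorescence quench of at least 8% versus neutral control, with both replicates also reaching 8%; inconclusive means only one of the mean or replicate conditions met; inactive means mean below 8% and not both replicates reaching 8%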;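 further: cells transiently co-express mutant CFTR-F508del with the halide-sensitive YFP; corrector assay measuring rescue of mutant channel to the surface after 24 h compound exposure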
Cneo AK release: Cryptococcus neoformans lysis via adenylate kinase release; C. neoformans lysis, adenylate kinase release luminescence, 4 h; normalised: neutral wells 0, clomiphene wells 100; lysis activity, % at 15 µM; 360,000 compounds, 0.2% hits; AID 651654;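 active means mean lysis activity across replicates of at least 80%, whatever share of replicates individually reach that level; inactive means mean lysis activity below 80%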
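Assay system: Cryptococcus neoformans yeast cells / Dosing: single-point compound dose / Timing: 4 h at 37 °C static, read 1 h later / Measured by: luminescence of released adenylate kinase using an AK detection reagent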
* marks the source's active call; other numbers are inactive results; u = inconclusive; x = not tested or not shown; ! = a repeat was not active. Only some compounds are listed: those with a hit (about 1.9% of all), similar ones and a draw of the others.

SMILES	FN deposit inh	XiGFP reactiv	DENV2 CPE rescue	PGC1a acetyl inh	F508del corr	Cneo AK release
COc1ccc(S(=O)(=O)N(C)C[C@@H]2Oc3c(NC(=O)Nc4ccc(F)cc4)cccc3C(=O)N([C@H](C)CO)C[C@@H]2C)cc1	x	0.0	4.3	4.1	-2.9	x
COc1ccc([C@@H]2CC=C(C(=O)O)[C@H](c3ccccc3)N2S(=O)(=O)c2ccc(C)cc2)cc1OC	-1.0	0.0	48.8*	x	-0.1	5.5
CC(=O)NC[C@@H]1[C@@H](c2ccc(-c3ccccc3F)cc2)[C@@H](CO)N1C(C)=O	2.1	0.0	20.0*	5.0	3.4	-3.5
N#C[C@@H]1[C@H](c2ccc(C#Cc3ccc(F)cc3)cc2)[C@@H](CO)N1C(=O)C1CCCC1	-12.2	0.0	51.1*	-27.4	1.7	0.9
C[C@H](CO)N1C[C@H](C)[C@H](CN(C)C(=O)Nc2ccc(F)cc2)Oc2ccc(NC(=O)Nc3ccc(C(F)(F)F)cc3)cc2C1=O	x	-1.0	-4.4	-3.3	3.2	1.1
CCC(=O)NC[C@H]1[C@@H](c2ccc(C3=CCCC3)cc2)[C@@H](CO)N1C(=O)CC	6.7	0.0	31.3*	x	0.3	x
CC(=O)N1[C@H](CNC(=O)C2CC2)[C@H](c2ccc(-c3cccc(F)c3)cc2)[C@@H]1CO	10.6	0.0	28.4*	-13.9	2.7	2.8
CC1(C(=O)NCc2ccccc2)CN(S(C)(=O)=O)CC(=O)N1CCc1ccc(O)cc1 (configuration not stated)	9.0	0.2	26.0*	x	-0.7	x
C[C@@H]1CCCCO[C@@H](CN(C)C(=O)Nc2ccc(C(F)(F)F)cc2)[C@H](C)CN([C@H](C)CO)C(=O)c2cc(NS(=O)(=O)c3ccc(F)cc3)ccc2O1	-8.1	0.2	69.1*	-1.0	-0.7	-0.8
Cc1ccc(S(=O)(=O)/N=C2\C=C(Nc3ccc(O)cc3)C(=O)c3ccccc32)cc1	x	x	x	86.5*	x	-7.3
N#Cc1ccc(-c2ccc(C3[C@H]4CNC[C@@H]3N4C(=O)NC3CCCC3)cc2)cc1 (some centres not stated)	-0.6	0.1	-6.2	x	-3.3	x
C[C@H](CO)N1C[C@H](C)[C@@H](CN(C)C(=O)Nc2ccc(F)cc2)Oc2c(NS(=O)(=O)c3ccccc3)cccc2C1=O	x	0.1	-6.1	1.0	-1.5	102.2*
CCC(=O)N1CC2(CN(Cc3cccnc3)C2)c2c(n(C)c3cc(OC)ccc23)[C@H]1CO	x	0.6	-6.8	3.7	-1.1	x
N#Cc1ccc(-c2ccc3c(c2)[C@@H]2[C@@H](CCN2C(=O)Cc2ccccc2)[C@@H](CO)N3)cc1	22.5	-0.1	u	-13.2	3.7	89.3*
COc1ccc(NC(=O)Nc2cccc3c2O[C@@H](CN(C)S(=O)(=O)c2ccc(OC)cc2)[C@H](C)CN([C@@H](C)CO)C3=O)cc1	x	0.0	-11.2	2.9	3.0	5.7
C(=C\c1sc(Nc2ccccc2)n[n+]1-c1ccccc1)/c1ccccc1	5.8	0.1	52.2*	-8.8	-4.5	-1.1
CNC[C@H]1Oc2ncc(C#Cc3ccccc3F)cc2C(=O)N([C@@H](C)CO)C[C@H]1C	x	0.5	70.9*	4.2	1.9	-1.0
Cc1ccc(NS(=O)(=O)c2ccc(C(=O)NCCCN3CCCC3=O)cc2)cc1	-7.1	-0.1	102.7*	x	1.2	-0.5
C[C@@H]1CN([C@@H](C)CO)C(=O)c2cc(N(C)C)ccc2O[C@H]1CN(C)C(=O)Nc1ccccc1	x	-0.7	x	6.2	-0.9	x
COCCNc1nc(Nc2ccc(C)cc2C)c2sccc2n1	2.3	1.5	u	x	10.1*	-0.3
C[C@H](CO)N1C[C@H](C)[C@@H](CN(C)C(=O)CCN2CCCCC2)Oc2ncc(C#Cc3ccccc3)cc2C1=O	x	-2.0	-6.6	9.0	0.1	1.9
Cc1cc(N2CCOCC2)n2nc(C)c(-c3ccc(Cl)cc3)c2n1	7.1	0.1	-1.3	1.0	-2.9	0.8
COCC(=O)N1CC2(CCN(C(C)=O)CC2)c2c([nH]c3cc(OC)ccc23)[C@H]1CO	x	0.3	6.5	0.8	1.1	x
COCCNC(=O)CCC1CCN(C/C=C/c2ccccc2OC)CC1	-0.4	0.0	29.0*	2.3	2.4	-3.6
CCS(=O)(=O)N1CC2(C1)[C@H](c1ccccc1)[C@@H](CO)N2Cc1ccccn1	-1.6	0.1	-1.4	0.5	0.6	x
SMILES	FN deposit inh	XiGFP reactiv	DENV2 CPE rescue	PGC1a acetyl inh	F508del corr	Cneo AK release
COC(=O)C[C@H]1CC[C@@H]2[C@@H](COc3ccc(NC(=O)Cc4cccs4)cc3C(=O)N2C)O1	40.1*	0.0	-2.4	x	x	-5.5
CCCN1C[C@@H](C)[C@H](OC)CN(C)C(=O)c2cc(NC(=O)c3cccc(F)c3)ccc2OC[C@@H]1C	-3.0	-0.3	-9.9	-10.3	2.4	56.7
Nc1ccn([C@H]2C[C@H](O)[C@@H](CO)O2)c(=O)n1	3.9	-0.1	4.2	7.6	8.0*!	2.0
COc1ccc(CN(C)C[C@@H]2OCCCC[C@H](C)Oc3ccc(NC(=O)Nc4c(C)noc4C)cc3C(=O)N([C@@H](C)CO)C[C@H]2C)cc1	x	-1.1	14.0	-7.8	0.7	0.0
Cc1noc(C)c1S(=O)(=O)Nc1ccc2c(c1)C(=O)N([C@@H](C)CO)C[C@@H](C)[C@H](CN(C)S(=O)(=O)c1ccccc1)OCCCC[C@@H](C)O2	10.5	0.0	93.8*	6.6	-1.2	-0.4
Cc1csc(-c2nc3ccccc3n2C(C(=O)NC(C)(C)C)c2ccccc2)c1 (configuration not stated)	6.0	-0.1	22.0*	x	0.3	x
CC(C)NC(=O)NCC[C@@H]1CC[C@@H](NC(=O)CN(C)C)[C@@H](CO)O1	-9.0	-0.4	-3.2	15.8	0.2	96.7*
Cc1noc(C)c1NC(=O)Nc1ccc2c(c1)C(=O)N([C@@H](C)CO)C[C@@H](C)[C@H](CN(C)C(=O)Nc1c(C)noc1C)OCCCC[C@H](C)O2	2.4	0.1	9.6	-4.5	0.7	-1.4
CC(C)(C)OC(=O)C[C@H]1C/C=C\C[C@@H](CC(=O)NCCO)C(=O)N2CCC[C@H]2COC1=O	-4.0	0.3	-4.1	1.8	-5.1	-8.1
C[C@@H]1CCCCO[C@H](CN(C)C(=O)C2CCCCC2)[C@H](C)CN([C@H](C)CO)C(=O)c2cc(N(C)C)ccc2O1	x	0.1	x	18.8	-3.0	x
C[C@@H]1CN([C@H](C)CO)C(=O)c2cccc(N(C)C)c2O[C@H]1CN(C)S(=O)(=O)c1ccc(Cl)cc1	x	-1.4	u	9.9	1.3	-3.5
